Reference: ChEMBL document CHEMBL4007461, “Synthesis, Antiviral Potency, in Vitro ADMET, and X-ray Structure of Potent CD4 Mimics as Entry Inhibitors That Target the Phe43 Cavity of HIV-1 gp120” (J Med Chem, 2017)
Values after ≈ are worked out from the molar mass of the structure shown.

Legend:
[1] = system: Human immunodeficiency virus 1
[2] = system: Human immunodeficiency virus 1; assay: microbe, parasite or virus in culture; conditions: Human immunodeficiency virus 1, subtype C CAP210.2.00.E8
[3] = system: Human immunodeficiency virus 1; assay: microbe, parasite or virus in culture; conditions: Human immunodeficiency virus 1, subtype A/E CRF01_AE clone 269
[4] = Apparent permeability from apical to basolateral side in human Caco2 cells at 10 uM at pH 7.4 by LC-MS/MS analysis; format: ADME, cell-based; conditions: Caco-2, pH 7.4
Procedure, shortened: (§1)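 Caco-2 cells, passage 40-60, seeded on Transwell inserts at 1 x 10^5 cells/cm2 and grown 20 days in DMEM. Monolayers equilibrated 40 min in HBSS. Donor: compound at 10 µM final, 1% DMSO, in HBSS pH 7.4 with lucifer yellow as integrity marker. Sampled at 120 min, A-B and B-A, in duplicate, by LC-MS/MS. Papp = (dQ/dt)/(C0 × A); efflux ratio = Papp(B-A)/Papp(A-B).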

Cytochrome P450 2C19 = Cytochrome P450 2C19 (Homo sapiens, UniProt P33261); assay: Inhibition of CYP2C19 in human liver microsomes using mephenytoin as substrate after 60 mins in presence of NADPH by LC-MS/MS analysis; format: ADME
Cytochrome P450 2C19, sequence (P33261 whole entry): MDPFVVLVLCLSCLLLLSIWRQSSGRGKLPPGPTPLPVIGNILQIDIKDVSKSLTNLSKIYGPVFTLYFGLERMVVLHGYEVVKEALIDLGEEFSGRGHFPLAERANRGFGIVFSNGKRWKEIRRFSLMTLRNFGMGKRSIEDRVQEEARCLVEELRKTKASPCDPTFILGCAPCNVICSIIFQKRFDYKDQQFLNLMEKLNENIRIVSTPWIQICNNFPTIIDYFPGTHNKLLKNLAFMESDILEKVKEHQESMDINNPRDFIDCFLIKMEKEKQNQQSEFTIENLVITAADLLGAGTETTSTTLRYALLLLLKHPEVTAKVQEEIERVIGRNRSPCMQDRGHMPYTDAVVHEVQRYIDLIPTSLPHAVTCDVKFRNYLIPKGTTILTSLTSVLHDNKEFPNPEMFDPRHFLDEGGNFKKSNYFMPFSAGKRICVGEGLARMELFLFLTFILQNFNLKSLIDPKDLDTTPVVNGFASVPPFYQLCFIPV

[5] = system: Human immunodeficiency virus 1; assay: Antiviral activity against ENV pseudotyped CCR5-tropic HIV1 subtype D QA013.70I.ENV.M12; format: functional; conditions: Human immunodeficiency virus 1, subtype D QA013.70I.ENV.M12
Procedure, shortened: (§2)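 Env-pseudotyped viruses made by co-transfecting HEK293T cells with an Env-deleted pSG3 backbone (8 µg) and an Env-expression plasmid (8 µg). Supernatants were harvested 2 days after transfection, filtered, titered and stored at −80 °C. They were used for single-cycle infection, and IC50 was taken from percent inhibition.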

[6] = Inhibition of CYP1A in human liver microsomes using ethoxyresorufin as substrate after 5 mins in presence of NADPH by LC-MS/MS analysis
MT2 = assay: Cytotoxicity against human MT2 cells incubated for 4 days by XTT assay; format: cell-based; conditions: mt2, 96 h, 96 h
Procedure, shortened: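 Run alongside the MT-2 multicycle infection assay. Compound at graded concentrations mixed with an equal volume of MT-2 cells (10^5 cells/ml). Medium replaced next day and culture continued four days.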

[7] = Metabolic stability in human liver microsomes assessed as compound remaining at 45 mins in presence of NADPH by LC-MS/MS analysis; format: ADME, microsome; conditions: read-out: Stability
[8] = system: Human immunodeficiency virus 1; assay: microbe, parasite or virus in culture; conditions: Human immunodeficiency virus 1, subtype D/A BF535.W6M.ENV.A1
[9] = system: Human immunodeficiency virus 1; assay: Antiviral activity against ENV pseudotyped CCR5-tropic HIV1 subtype C 25711-2, clone 4; format: functional; conditions: Human immunodeficiency virus 1, subtype C 25711-2, clone 4
[10] = system: Human immunodeficiency virus 1; remark: listed apart in the source
[11] = Unbound fraction in human plasma at 5 uM by LC-MS/MS based equilibrium dialysis; format: ADME, cell-free
[12] = system: Vesicular stomatitis virus; assay: Antiviral activity against G-glycoprotein expressing VSV; format: functional
Procedure, shortened: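 VSV-G pseudovirus made in HEK293T cells from pVPack-VSV-G, MLV gag-pol pVPack-GP and pFB-luc plasmids. Virus was preincubated 30 min with graded compound concentrations, then added to U87-CD4-CXCR4 cells (1 x 10^4/well, plated overnight).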

[13] = system: Human immunodeficiency virus 1; assay: microbe, parasite or virus in culture; conditions: Human immunodeficiency virus 1, subtype C 6055-2, clone 3
[14] = system: Human immunodeficiency virus 1; assay: Antiviral activity against ENV pseudotyped CCR5-tropic HIV1 p9021_14.B2.4571; format: functional; conditions: Human immunodeficiency virus 1, p9021_14.B2.4571
Cytochrome P450 2D6 = Cytochrome P450 2D6 (Homo sapiens, UniProt P10635); assay: Inhibition of CYP2D6 in human liver microsomes using dextromethorphan as substrate after 5 mins in presence of NADPH by LC-MS/MS analysis; format: ADME
Cytochrome P450 2D6, sequence (P10635 whole entry): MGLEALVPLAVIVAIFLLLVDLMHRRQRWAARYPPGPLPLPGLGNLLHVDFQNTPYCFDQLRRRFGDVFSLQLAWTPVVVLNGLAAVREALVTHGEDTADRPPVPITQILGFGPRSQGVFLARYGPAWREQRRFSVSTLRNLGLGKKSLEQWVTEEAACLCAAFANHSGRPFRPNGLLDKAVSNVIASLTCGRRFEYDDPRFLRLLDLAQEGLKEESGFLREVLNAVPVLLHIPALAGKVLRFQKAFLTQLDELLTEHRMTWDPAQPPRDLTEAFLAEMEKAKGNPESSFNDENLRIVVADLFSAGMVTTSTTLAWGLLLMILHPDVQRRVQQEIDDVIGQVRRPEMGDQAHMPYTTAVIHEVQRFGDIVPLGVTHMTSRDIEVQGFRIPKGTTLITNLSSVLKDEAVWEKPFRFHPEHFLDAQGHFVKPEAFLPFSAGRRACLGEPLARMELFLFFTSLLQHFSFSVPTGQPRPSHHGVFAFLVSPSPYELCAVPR

[15] = system: Human immunodeficiency virus 1; assay: Antiviral activity against ENV pseudotyped CCR5-tropic HIV1 subtype C 225925-2, clone 22; format: functional; conditions: Human immunodeficiency virus 1, subtype C 225925-2, clone 22
Procedure, shortened: as §2

Cytochrome P450 3A4 = Cytochrome P450 3A4 (Homo sapiens, UniProt P08684); assay: Inhibition of CYP3A4 in human liver microsomes using midazolam as substrate after 5 mins in presence of NADPH by LC-MS/MS analysis; format: ADME
Cytochrome P450 3A4, sequence (P08684 whole entry): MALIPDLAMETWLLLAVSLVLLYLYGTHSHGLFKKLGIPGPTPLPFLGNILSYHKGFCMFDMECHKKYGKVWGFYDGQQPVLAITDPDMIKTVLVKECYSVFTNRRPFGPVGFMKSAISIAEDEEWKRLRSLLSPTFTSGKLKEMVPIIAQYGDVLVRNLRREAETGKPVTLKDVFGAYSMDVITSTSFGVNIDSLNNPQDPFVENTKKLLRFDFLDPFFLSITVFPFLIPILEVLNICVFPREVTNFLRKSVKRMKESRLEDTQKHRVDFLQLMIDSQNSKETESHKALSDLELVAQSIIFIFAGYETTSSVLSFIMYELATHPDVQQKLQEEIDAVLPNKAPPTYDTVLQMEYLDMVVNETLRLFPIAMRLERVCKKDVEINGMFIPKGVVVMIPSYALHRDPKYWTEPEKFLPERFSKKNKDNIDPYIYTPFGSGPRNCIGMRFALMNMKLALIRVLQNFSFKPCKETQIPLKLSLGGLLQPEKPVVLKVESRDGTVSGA

TZM = assay: (§3) Cytotoxicity against human TZM-bl cells incubated for 3 days by XTT assay; format: cell-based; conditions: tzm, 72 h
Procedure, shortened: (§4)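 TZM-bl cells, 1 x 10^4/well, cultured overnight at 37 °C. Compounds added at graded concentrations for three days.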

[16] = Inhibition of HIV1 HXB2 gp120-mediated cell to cell fusion using human MAGI-CCR5 cells as indicator cells and Env/Tat-expressing HL2/3 cells as effector cells preincubated with MAGI-CCR5 cells for 1 hr followed by HL2/3 cells addition by beta-galactosidase reporter gene assay; conditions: Human immunodeficiency virus 1, HXB2
[17] = system: Human immunodeficiency virus 1; assay: Antiviral activity against ENV pseudotyped CCR5-tropic HIV1 p1054.TC4.1499; format: functional
[18] = system: Human immunodeficiency virus 1; assay: microbe, parasite or virus in culture; conditions: Human immunodeficiency virus 1, subtype C Du 172, clone 17
[19] = Aqueous solubility of the compound at 1 to 100 uM in PBS at pH 7.4 after 2 hrs by turbidimetric analysis; format: physicochemical
Procedure, shortened: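 DMSO stocks diluted 1:100 into phosphate-buffered saline pH 7.4, giving 1, 3, 10, 30 and 100 µM final in 1% DMSO. Seven replicate wells per concentration, incubated 2 h at 37 °C, absorbance read at 620 nm. Solubility taken as the concentration giving absorbance above the 1% DMSO vehicle.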

[20] = Inhibition of HIV1 reverse transcriptase by colorimetric assay; parameters: species or system Human immunodeficiency virus 1
Procedure, shortened: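 HIV-1 reverse transcriptase activity measured with a commercial colorimetric reverse transcriptase kit, following the maker's instructions.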

[21] = system: Human immunodeficiency virus 1; assay: microbe, parasite or virus in culture; conditions: Human immunodeficiency virus 1, subtype A/G CRF02_AG clone 263
[22] = system: Human immunodeficiency virus 1; assay: microbe, parasite or virus in culture; conditions: Human immunodeficiency virus 1, subtype C QB099.391 M.ENV.B1
[23] = Intrinsic clearance in human liver microsomes assessed per mg protein in presence of NADPH by LC-MS/MS analysis; format: ADME, microsome; conditions: read-out: CLH
[24] = Apparent permeability from basolateral to apical side in human Caco2 cells at 10 uM at pH 7.4 by LC-MS/MS analysis; format: ADME, cell-based; conditions: Caco-2, pH 7.4
Procedure, shortened: as §1

[25] = system: Human immunodeficiency virus 1; assay: microbe, parasite or virus in culture; conditions: Human immunodeficiency virus 1, subtype C ZM109F.PB4
[26] = molecular target: Voltage-gated inwardly rectifying potassium channel KCNH2 (Homo sapiens, UniProt Q12809); assay: Inhibition of human ERG expressed in CHO cells by patch clamp electrophysiology assay; format: cell-based
Voltage-gated inwardly rectifying potassium channel KCNH2, sequence (Q12809 whole entry): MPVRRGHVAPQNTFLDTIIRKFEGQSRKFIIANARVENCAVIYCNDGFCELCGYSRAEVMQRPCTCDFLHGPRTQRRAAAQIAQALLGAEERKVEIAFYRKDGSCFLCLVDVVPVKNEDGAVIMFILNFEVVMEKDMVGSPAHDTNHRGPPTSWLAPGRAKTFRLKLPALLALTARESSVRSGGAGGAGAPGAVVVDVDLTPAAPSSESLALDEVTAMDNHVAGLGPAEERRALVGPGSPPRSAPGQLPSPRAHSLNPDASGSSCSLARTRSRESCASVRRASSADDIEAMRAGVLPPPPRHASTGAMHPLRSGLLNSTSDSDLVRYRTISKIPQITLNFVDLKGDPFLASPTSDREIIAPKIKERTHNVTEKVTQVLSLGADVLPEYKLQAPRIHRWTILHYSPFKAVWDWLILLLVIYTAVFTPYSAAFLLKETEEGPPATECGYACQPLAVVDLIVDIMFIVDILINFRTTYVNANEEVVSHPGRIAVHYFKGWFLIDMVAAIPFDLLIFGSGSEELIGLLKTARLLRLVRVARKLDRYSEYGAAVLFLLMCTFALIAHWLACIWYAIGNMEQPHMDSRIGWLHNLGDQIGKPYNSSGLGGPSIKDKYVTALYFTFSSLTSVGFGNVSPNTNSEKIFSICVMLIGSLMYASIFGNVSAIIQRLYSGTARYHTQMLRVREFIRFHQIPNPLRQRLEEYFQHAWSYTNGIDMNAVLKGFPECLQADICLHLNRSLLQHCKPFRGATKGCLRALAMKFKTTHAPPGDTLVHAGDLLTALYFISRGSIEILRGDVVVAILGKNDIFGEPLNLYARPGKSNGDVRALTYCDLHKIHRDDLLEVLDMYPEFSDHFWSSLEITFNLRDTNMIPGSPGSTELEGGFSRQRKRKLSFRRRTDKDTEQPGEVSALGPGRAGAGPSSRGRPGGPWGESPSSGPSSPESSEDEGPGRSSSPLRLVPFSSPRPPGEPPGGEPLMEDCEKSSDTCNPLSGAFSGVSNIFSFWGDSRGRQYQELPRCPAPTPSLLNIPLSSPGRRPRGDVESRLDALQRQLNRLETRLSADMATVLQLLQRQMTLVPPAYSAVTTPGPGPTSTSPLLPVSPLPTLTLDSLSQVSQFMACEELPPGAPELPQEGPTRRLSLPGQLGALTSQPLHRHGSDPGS

Cytochrome P450 2C9 = Cytochrome P450 2C9 (Homo sapiens, UniProt P11712); assay: Inhibition of CYP2C9 in human liver microsomes using tolbutamide as substrate after 60 mins in presence of NADPH by LC-MS/MS analysis; format: ADME
Cytochrome P450 2C9, sequence (P11712 whole entry): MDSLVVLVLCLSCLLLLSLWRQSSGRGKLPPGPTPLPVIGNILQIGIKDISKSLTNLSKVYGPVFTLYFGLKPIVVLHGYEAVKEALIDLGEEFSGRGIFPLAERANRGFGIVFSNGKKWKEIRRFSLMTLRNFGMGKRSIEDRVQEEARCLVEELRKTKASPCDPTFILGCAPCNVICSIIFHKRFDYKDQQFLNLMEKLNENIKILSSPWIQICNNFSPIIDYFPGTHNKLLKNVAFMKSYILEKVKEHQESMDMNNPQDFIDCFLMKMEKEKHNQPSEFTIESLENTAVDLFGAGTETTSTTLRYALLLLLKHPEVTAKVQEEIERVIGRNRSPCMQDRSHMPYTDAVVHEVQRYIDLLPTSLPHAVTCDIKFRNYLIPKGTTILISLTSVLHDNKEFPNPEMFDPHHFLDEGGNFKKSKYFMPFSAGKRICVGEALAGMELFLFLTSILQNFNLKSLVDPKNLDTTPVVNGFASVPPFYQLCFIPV

[27] = system: Human immunodeficiency virus 1; assay: Antiviral activity against HIV1 3B infected in human MT2 cells assessed as inhibition of p24 antigen production pretreated with virus for 30 mins followed by 4 days incubation with cells by sandwich ELISA based multicycle infection assay; format: functional, cell-based
Procedure, shortened: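 MT-2 cells were infected with HIV-1 IIIB at 100 TCID50 and preincubated 30 min with graded compound concentrations. Medium was replaced next day. Supernatants were collected 4 days post-infection, lysed with equal volume 5% Triton X-100, and p24 was measured by sandwich ELISA. IC50 came from percent inhibition of p24.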

[28] = system: Human immunodeficiency virus 1; assay: microbe, parasite or virus in culture; conditions: Human immunodeficiency virus 1, subtype B p1058_11.B11.1550
[29] = system: Human immunodeficiency virus 1; assay: Antiviral activity against ENV pseudotyped CCR5-tropic HIV1 p9014_01.TBI.4769; format: functional; conditions: Human immunodeficiency virus 1, p9014_01.TBI.4769
Procedure, shortened: as §2

[30] = system: Human immunodeficiency virus 1; assay: microbe, parasite or virus in culture; conditions: Human immunodeficiency virus 1, AC10.0, clone 29
[31] = system: Human immunodeficiency virus 1; assay: microbe, parasite or virus in culture; conditions: Human immunodeficiency virus 1, subtype A QB726.70M.ENV.C4
[32] = system: Human immunodeficiency virus 1; assay: microbe, parasite or virus in culture; conditions: Human immunodeficiency virus 1, pCAAN5342 clone A2
[33] = system: Human immunodeficiency virus 1; assay: microbe, parasite or virus in culture; conditions: Human immunodeficiency virus 1, subtype A2/D QG393.60M.ENV.B8
[34] = system: Human immunodeficiency virus 1; assay: Antiviral activity against ENV pseudotyped CCR5-tropic HIV1 subtype C 6936-2, clone 21; format: functional; conditions: Human immunodeficiency virus 1, subtype C 6936-2, clone 21
Procedure, shortened: as §2

[35] = system: Human immunodeficiency virus 1; assay: Antiviral activity against ENV pseudotyped CCR5-tropic HIV1 subtype D QD435.100M.ENV.E1; format: functional; conditions: Human immunodeficiency virus 1, subtype D QD435.100M.ENV.E1
[36] = as §3; format: cell-based; conditions: TZM-bl cells
Procedure, shortened: as §4

[37] = system: Human immunodeficiency virus 1; assay: microbe, parasite or virus in culture; conditions: Human immunodeficiency virus 1, subtype A/G CRF02_AG clone 278
[38] = system: Human immunodeficiency virus 1; assay: microbe, parasite or virus in culture; conditions: Human immunodeficiency virus 1, subtype C Du422, clone 1
[39] = system: Human immunodeficiency virus 1; assay: Antiviral activity against ENV pseudotyped CCR5-tropic HIV1 subtype D QD435.100M.ENV.A4; format: functional; conditions: Human immunodeficiency virus 1, subtype D QD435.100M.ENV.A4
Procedure, shortened: as §2

[40] = system: Human immunodeficiency virus 1; assay: Antiviral activity against HIV1 HXB2 pseudovirus infected in human TZM-bl cells assessed as inhibition of viral entry treated 4 hrs post infection measured after 48 hrs by luciferase reporter gene assay; format: functional

Cc1ccc(-c2ccc(C(=O)NC(CN)c3ncc(CO)s3)[nH]2)cc1F (stereo in doubt)
IC50 [1]: 0.4 µM
IC50 [2]: 0.49 µM
IC50 [3]: 0.3 µM
Papp A→B at 10 µM [4]: 2.56 ×10⁻⁶ cm/s
IC50 (Cytochrome P450 2C19): > 25 µM
IC50 [5]: 0.24 µM
IC50 [6]: 8.01 µM
CC50 (MT2): 38 µM
remaining at […] [7]: 101%
IC50 [8]: 0.55 µM
IC50 [9]: 0.3 µM
IC50 [10]: 0.4 µM
fraction unbound at 5 µM [11]: 0.04
IC50 [12]: 42.9 µM
IC50 [13]: 0.22 µM
IC50 [14]: 0.22 µM
IC50 (Cytochrome P450 2D6): > 25 µM
IC50 [15]: 0.34 µM
IC50 (Cytochrome P450 3A4): > 25 µM
CC50 (TZM): 38.8 µM
IC50 [16]: 8.3 µM
IC50 [17]: 0.4 µM
IC50 [18]: 0.62 µM
solubility kinetic at 2 h [19]: > 100 µM
IC50 [20]: 7.2 µM
IC50 [21]: 0.5 µM
IC50 [22]: 0.35 µM
microsomal CLint [23]: < 10 µL/min/mg
Papp B→A at 10 µM [24]: 19.5 ×10⁻⁶ cm/s
IC50 [25]: 0.2 µM
IC50 [26]: 9.98 µM
IC50 (Cytochrome P450 2C9): > 25 µM
IC50 [27]: 0.76 µM
IC50 [28]: 0.28 µM
IC50 [29]: 0.31 µM

NCC(NC(=O)c1ccc(-c2cc(F)c(Cl)c(F)c2)[nH]1)c1ncc(CO)s1 (stereo in doubt)
IC50 [30]: 0.5 µM
Papp A→B at 10 µM [4]: 1.17 ×10⁻⁶ cm/s
IC50 [31]: 0.51 µM
IC50 (Cytochrome P450 2C19): > 25 µM
IC50 [5]: 0.5 µM
IC50 [6]: > 25 µM
CC50 (MT2): 37 µM
IC50 [32]: 0.6 µM
IC50 [33]: 0.27 µM
remaining at […] [7]: 97.4%
IC50 [8]: 0.94 µM
IC50 [9]: 0.52 µM
IC50 [34]: 0.31 µM
fraction unbound at 5 µM [11]: 0.1
IC50 [12]: 26 µM
IC50 [14]: 0.31 µM
IC50 (Cytochrome P450 2D6): > 25 µM
IC50 [15]: 0.33 µM
IC50 [35]: 0.5 µM
IC50 (Cytochrome P450 3A4): > 25 µM
CC50 at 72 h [36]: 39.5 µM
IC50 [37]: 0.5 µM
IC50 [38]: 0.32 µM
IC50 [16]: 13.3 µM
IC50 ([17]; Human immunodeficiency virus 1, p1054.TC4.1499): 0.65 µM
solubility kinetic at 2 h [19]: 65 µM (≈ 26.8 µg/mL)
IC50 [20]: 8.4 µM
IC50 [21]: 0.6 µM
IC50 [22]: 0.51 µM
microsomal CLint [23]: < 10 µL/min/mg
IC50 [39]: 0.32 µM
Papp B→A at 10 µM [24]: 17.2 ×10⁻⁶ cm/s
IC50 [26]: 14.1 µM
IC50 (Cytochrome P450 2C9): > 25 µM

Cc1cn([C@H]2C[C@H](N=[N+]=[N-])[C@@H](CO)O2)c(=O)[nH]c1=O [ZIDOVUDINE]
inhibition (INH) [40]: 50%
